Activity calls are given as the source filed them. No cut-off for these calls is given here.
Assays:
[1] = system: Mus musculus; test: Antinociceptive activity in formalin induced nociceptive mouse model assessed as reduction in nociceptive behavior at 0.5 mg/kg, ip administered 10 mins prior to formalin induction measured for 15 to 60 mins; assay type: functional, organism-based
Summary of the method: (§1)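 Mice, randomized, n = 8–10 per group; ip compound or vehicle (10% DMSO in 0.9% NaCl) 10 min before formalin (1.25% in saline, 30 μL) into dorsal hind paw. Lifting, licking, shaking, flinching timed every 5 min for 60 min; phase 1 0–7 min, phase 2 15–60 min; mean ± SEM.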

[2] = system: Mus musculus; test: Antinociceptive activity in formalin induced nociceptive mouse model assessed as reduction in nociceptive behavior at 1 mg/kg, ip administered 10 mins prior to formalin induction measured up to 7 mins in presence of adenosine A3 agonist 2Cl-IBMECA; assay type: functional, organism-based; summary of the method: as §1
[3] = system: Mus musculus; test: Antinociceptive activity in formalin induced nociceptive mouse model assessed as reduction in nociceptive behavior at 1 mg/kg, ip administered 10 mins prior to formalin induction measured for 15 to 60 mins in presence of adenosine A3 agonist 2Cl-IBMECA; assay type: functional, organism-based; summary of the method: as §1
[4] = system: Mus musculus; test: Antinociceptive activity in formalin induced nociceptive mouse model assessed as reduction in nociceptive behavior at 0.5 mg/kg, ip administered 10 mins prior to formalin induction measured up to 7 mins; assay type: functional, organism-based; summary of the method: as §1
[5] = target: T1, Adenosine receptor A3 (Rattus norvegicus, UniProt P28647); test: Displacement of [3H]NECA from recombinant rat adenosine A3 receptor expressed in CHO cell membranes after 3 hrs by microbeta scintillation counting
T1 sequence (P28647 whole entry): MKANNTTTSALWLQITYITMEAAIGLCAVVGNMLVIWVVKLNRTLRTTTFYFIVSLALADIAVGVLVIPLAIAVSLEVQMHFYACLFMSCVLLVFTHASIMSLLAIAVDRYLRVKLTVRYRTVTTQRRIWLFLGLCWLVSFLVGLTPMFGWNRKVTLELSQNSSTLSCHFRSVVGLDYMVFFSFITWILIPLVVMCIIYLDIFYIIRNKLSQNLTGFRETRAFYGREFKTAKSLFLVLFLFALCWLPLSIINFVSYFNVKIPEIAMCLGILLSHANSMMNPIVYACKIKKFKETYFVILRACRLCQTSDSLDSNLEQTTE
Summary of the method: (§2)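 CHO membranes with stable human A1, A2A, A3 or rat A3 (1000g then 100 000g spin, stored -80 °C). Competition: hA1 1 nM [3H]CCPA, nonspecific with 1 mM theophylline; hA2A 10 nM [3H]NECA; hA3 1 nM [3H]HEMADO; rA3 30 nM [3H]NECA; latter three nonspecific with 100 μM R-PIA.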

[6] = Lipophilicity, log P of the compound; assay type: physicochemical; details: octanol/water
[7] = system: Mus musculus; test: Antinociceptive activity in formalin induced nociceptive mouse model at 1 mg/kg, ip administered 10 mins prior to formalin induction measured up to 60 mins; assay type: functional, organism-based; summary of the method: as §1
[8] = target: T2, Adenosine receptor A1 (Homo sapiens) (UniProt P30542); test: Agonist activity at recombinant human adenosine A1 receptor expressed in CHO cell membranes assessed as inhibition of forskolin-stimulated adenylyl cyclase activity after 10 mins relative to CCPA; assay type: functional, cell-based
T2 sequence (whole entry): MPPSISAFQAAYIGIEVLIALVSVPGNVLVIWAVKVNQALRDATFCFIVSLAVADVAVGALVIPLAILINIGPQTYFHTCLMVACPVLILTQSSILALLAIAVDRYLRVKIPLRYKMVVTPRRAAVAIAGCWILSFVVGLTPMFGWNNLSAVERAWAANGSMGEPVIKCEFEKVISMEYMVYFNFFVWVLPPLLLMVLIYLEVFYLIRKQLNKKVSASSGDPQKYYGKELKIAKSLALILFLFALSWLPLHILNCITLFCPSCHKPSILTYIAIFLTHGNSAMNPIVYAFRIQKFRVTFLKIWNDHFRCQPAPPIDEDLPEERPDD
Summary of the method: (§3)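 hA1 in CHO cell membranes (single high-speed spin, resuspended in 50 mM Tris/HCl pH 7.4, used immediately); agonist inhibition of forskolin-stimulated adenylyl cyclase; efficacy relative to CCPA as reference full agonist (100%). Geometric means with 95% confidence intervals, n = 3.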

[9] = target: T3, Adenosine receptor A3 (Homo sapiens, UniProt P0DMS8); test: Antagonist activity at recombinant human adenosine A3 receptor expressed in CHO cell membranes assessed as reversal of NECA-mediated inhibition of adenylyl cyclase activity after 10 mins by [alpha-32P]ATP assay; assay type: functional, cell-based
T3 sequence (P0DMS8 whole entry): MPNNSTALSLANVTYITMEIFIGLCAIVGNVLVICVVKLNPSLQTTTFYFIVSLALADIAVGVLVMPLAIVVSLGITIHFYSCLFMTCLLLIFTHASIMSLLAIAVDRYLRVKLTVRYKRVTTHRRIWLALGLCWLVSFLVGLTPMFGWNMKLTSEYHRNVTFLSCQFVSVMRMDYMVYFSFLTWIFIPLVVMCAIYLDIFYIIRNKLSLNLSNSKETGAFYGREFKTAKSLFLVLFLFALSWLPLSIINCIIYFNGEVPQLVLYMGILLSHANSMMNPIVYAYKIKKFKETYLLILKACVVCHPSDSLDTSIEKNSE

[10] = target: T3, Adenosine receptor A3; test: Displacement of [3H]HEMADO from recombinant human adenosine […] receptor expressed in CHO cell membranes after 3 hrs by microbeta scintillation counting; summary of the method: as §2
[11] = target: T4, Adenosine receptor A2b (Homo sapiens, UniProt P29275); test: Agonist activity at recombinant human adenosine A2B receptor expressed in CHO cell membranes assessed as stimulation of adenylyl cyclase activity by [alpha-32P]ATP assay; assay type: functional, cell-based
T4 sequence (P29275 whole entry): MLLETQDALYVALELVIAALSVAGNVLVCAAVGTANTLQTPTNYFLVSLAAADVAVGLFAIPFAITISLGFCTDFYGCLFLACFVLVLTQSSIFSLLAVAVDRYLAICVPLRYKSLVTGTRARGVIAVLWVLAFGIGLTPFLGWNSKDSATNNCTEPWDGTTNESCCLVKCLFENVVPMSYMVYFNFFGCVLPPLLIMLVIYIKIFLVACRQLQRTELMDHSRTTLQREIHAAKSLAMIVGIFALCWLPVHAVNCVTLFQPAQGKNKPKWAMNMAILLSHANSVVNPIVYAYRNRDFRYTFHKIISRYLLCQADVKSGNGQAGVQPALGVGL
Summary of the method: (§4)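 hA2A or hA2B in CHO cell membranes (one high-speed spin, pellet in 50 mM Tris/HCl pH 7.4, used immediately); agonist stimulation of adenylyl cyclase gives EC50; partial agonism judged as efficacy against 100 μM NECA as full agonist. Geometric means, 95% confidence intervals, n = 3.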

[12] = target: T5, Adenosine receptor A2a (Homo sapiens, UniProt P29274); test: Agonist activity at recombinant human adenosine A2A receptor expressed in CHO cell membranes assessed as stimulation of adenylyl cyclase activity by [alpha-32P]ATP assay; assay type: functional, cell-based; summary of the method: as §4
[13] = target: T6, Adenosine receptor A2b (Homo sapiens) (UniProt P29275); test: Partial agonist activity at recombinant human adenosine A2B receptor expressed in CHO cell membranes assessed as stimulation of adenylyl cyclase activity by [alpha-32P]ATP assay relative to NECA; assay type: functional, cell-based; summary of the method: as §4
T6 sequence (whole entry): T4 sequence (P29275 whole entry)

[14] = Selectivity ratio of Ki for recombinant rat adenosine A3 receptor expressed in CHO cell membranes to Ki for recombinant human adenosine A3 receptor expressed in CHO cell membranes; assay type: cell-based; summary of the method: as §2
[15] = organism: Homo sapiens; test: Selectivity ratio of Ki for recombinant human adenosine A2A receptor expressed in CHO cell membranes to Ki for recombinant human adenosine A3 receptor expressed in CHO cell membranes; assay type: cell-based; summary of the method: as §2
[16] = target: T7, Adenosine receptor A1 (Homo sapiens, UniProt P30542); test: Displacement of [3H]CCPA from recombinant human adenosine A1 receptor expressed in CHO cell membranes after 3 hrs by microbeta scintillation counting; summary of the method: as §2
T7 sequence (P30542 whole entry): T2 sequence (whole entry)

[17] = target: Adenosine receptors; A1 & A3 (Homo sapiens) (UniProt P30542+P0DMS8); test: Selectivity ratio of Ki for recombinant human adenosine A3 receptor expressed in CHO cell membranes to Ki for recombinant human adenosine A1 receptor expressed in CHO cell membranes; assay type: cell-based; summary of the method: as §2
[18] = target: T5, Adenosine receptor A2a; test: Agonist activity at recombinant human adenosine A2A receptor expressed in CHO cell membranes assessed as stimulation of adenylyl cyclase activity relative to NECA; assay type: functional, cell-based; summary of the method: as §4
[19] = target: T5, Adenosine receptor A2a; test: Displacement of [3H]NECA from recombinant human adenosine A2A receptor expressed in CHO cell membranes after 3 hrs by microbeta scintillation counting; summary of the method: as §2
[20] = target: T7, Adenosine receptor A1; test: Agonist activity at recombinant human adenosine A1 receptor expressed in CHO cell membranes assessed as inhibition of forskolin-stimulated adenylyl cyclase activity after 10 mins in presence of [alpha-32P]ATP; assay type: functional, cell-based; summary of the method: as §3
[21] = organism: Homo sapiens; test: Selectivity ratio of Ki for recombinant human adenosine A2A receptor expressed in CHO cell membranes to Ki for recombinant human adenosine A1 receptor expressed in CHO cell membranes; assay type: cell-based; summary of the method: as §2
[22] = target: T2, Adenosine receptor A1 (Homo sapiens); test: Partial agonist activity at recombinant human adenosine A1 receptor expressed in CHO cell membranes assessed as inhibition of forskolin-stimulated adenylyl cyclase activity after 10 mins in presence of [alpha-32P]ATP relative to CCPA; assay type: functional, cell-based; summary of the method: as §3
[23] = target: T6, Adenosine receptor A2b (Homo sapiens); test: Agonist activity at recombinant human adenosine A2B receptor expressed in CHO cell membranes assessed as stimulation of adenylyl cyclase activity relative to NECA; assay type: functional, cell-based; summary of the method: as §4

T5 sequence (P29274 whole entry): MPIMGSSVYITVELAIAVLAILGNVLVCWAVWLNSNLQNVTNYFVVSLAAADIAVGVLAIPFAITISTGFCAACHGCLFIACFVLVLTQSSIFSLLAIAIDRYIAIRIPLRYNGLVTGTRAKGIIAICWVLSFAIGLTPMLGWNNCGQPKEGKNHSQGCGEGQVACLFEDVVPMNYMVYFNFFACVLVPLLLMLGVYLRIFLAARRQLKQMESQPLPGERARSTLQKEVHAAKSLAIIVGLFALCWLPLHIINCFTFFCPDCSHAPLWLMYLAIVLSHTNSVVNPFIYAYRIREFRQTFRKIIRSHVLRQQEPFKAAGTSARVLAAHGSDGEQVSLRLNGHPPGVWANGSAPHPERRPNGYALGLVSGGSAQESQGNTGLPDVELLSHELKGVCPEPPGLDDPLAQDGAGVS

Compound | Activity [1] | Activity [4] | Ki [5] | EC50 [9] | Ki [10] | EC50 [11] | EC50 [12] | Ratio Ki [14] | Ratio Ki [15] | Ki [16] | Ratio Ki [17] | Efficacy [18] | Ki [19] | EC50 [20] | Ratio Ki [21] | further results
O[C@@H]1[C@H](O)[C@@H](CCl)O[C@H]1n1cnc2c(NC3C[C@@H]4CC[C@@H]3C4)ncnc21 (mixture of isomers) | inactive | inactive | – | – | – | – | – | – | – | – | – | – | – | – | – | Activity [2]: Active; Activity [3]: Active
CCn1nnc([C@H]2O[C@@H](n3cnc4c(NCc5cccc(I)c5)nc(Cl)nc43)[C@H](O)[C@@H]2O)n1 | – | – | 2.53 nM | – | – | – | – | – | – | – | – | – | – | – | – | logP [6]: 4.06; Activity [7]: inactive
CCn1nnc([C@H]2O[C@@H](n3cnc4c(NCc5cccc(F)c5)ncnc43)C(O)C2O)n1 (single isomer, unassigned) | – | – | 9.26 nM | 12.5 nM | 1.2 nM | 1100 nM | 14.4 nM | 7.7 | 62 | 3.73 nM | 0.32 | > 90% | 74 nM | 147 nM | 20 | Efficacy [8]: > 90%; Activity [13]: 86%
CNC(=O)[C@H]1O[C@@H](n2cnc3c(NCc4cccc(I)c4)nc(Cl)nc32)[C@H](O)[C@@H]1O | inactive | inactive | – | – | – | – | – | – | – | – | – | – | – | – | – | –
CCn1nnc([C@H]2O[C@@H](n3cnc4c(NCc5cccc(I)c5)ncnc43)C(O)C2O)n1 (single isomer, unassigned) | – | – | 6.1 nM | 2.38 nM | 0.532 nM | 235 nM | 2.87 nM | 12 | 32 | 0.768 nM | 0.69 | > 90% | 16.8 nM | 27.4 nM | 22 | inhibition [22]: 87%; Efficacy [23]: > 90%
